# Results: the M2OR odorant receptor database
# Target: OR4M2B (Homo sapiens) (UniProt A0A0X1KG70)
# Conditions: stereoisomer not certain
# Summary of the method: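 Each entry records the cell line, G-protein, co-transfected protein and tags used. Methods varied with the source, often transient luciferase assays in mammalian cell lines. A receptor–molecule pair is called responsive (active) if the original authors judged its signal statistically different from baseline and non-responsive (inactive) otherwise.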
# Sequence of OR4M2B (Homo sapiens) (A0A0X1KG70 whole entry): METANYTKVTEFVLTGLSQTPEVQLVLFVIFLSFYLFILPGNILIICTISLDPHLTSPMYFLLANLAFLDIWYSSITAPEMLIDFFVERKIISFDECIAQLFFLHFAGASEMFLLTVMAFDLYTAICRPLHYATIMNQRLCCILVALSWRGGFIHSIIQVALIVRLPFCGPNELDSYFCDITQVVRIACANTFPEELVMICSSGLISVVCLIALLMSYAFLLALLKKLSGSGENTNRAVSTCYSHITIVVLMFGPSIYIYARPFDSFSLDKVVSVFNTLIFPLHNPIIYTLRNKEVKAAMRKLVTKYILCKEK
row,Compound,odorant receptor agonist call
1,CC(=O)c1c(C)c([N+](=O)[O-])c(C(C)(C)C)c([N+](=O)[O-])c1C,inactive
2,CC1CCCCCCCCCCCCC(=O)C1 (configuration not stated),inactive
